Measured values: ChEMBL document CHEMBL1806357, “A regioselective synthesis of some new pyrazol-1'-ylpyrazolo[1,5-a]pyrimidines in aqueous medium and their evaluation as antimicrobial agents” (2011)
In brackets after ≈: the same amount, converted by molar mass.

How the values were obtained:
Assay type in all cases: functional
[1] = test system: Escherichia coli; test: Antibacterial activity against Escherichia coli ATCC 8739 at 2 mg/ml after 24 hrs by agar-well diffusion technique; conditions: ATCC 8739, 24 h, read-out: DIZ
Summary of the method: (§1)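 Agar-well diffusion used MHA seeded with 24 h cultures at 0.5 McFarland (1 × 10^6 CFU/ml). 100 µl of compound (2 mg/ml in DMSO, filter-sterilized) went into each 6 mm well. Plates were incubated upright at 37 ± 1 °C for 24 h, and the inhibition zone diameter was measured in mm. DMSO was the negative control. Values are the mean of three replicates.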

[2] = test system: Pseudomonas aeruginosa; test: Antibacterial activity against Pseudomonas aeruginosa ATCC 25668 at 2 mg/ml after 24 hrs by agar-well diffusion technique; conditions: ATCC 25668, 24 h, read-out: DIZ; summary of the method: as §1
[3] = test system: Staphylococcus aureus; test: Antibacterial activity against Staphylococcus aureus ATCC 9144 at 2 mg/ml after 24 hrs by agar-well diffusion technique; conditions: ATCC 9144, 24 h, read-out: DIZ; summary of the method: as §1
[4] = test system: Bacillus cereus; test: Antibacterial activity against Bacillus cereus ATCC 11778 at 2 mg/ml after 24 hrs by agar-well diffusion technique; conditions: ATCC 11778, 24 h, read-out: DIZ; summary of the method: as §1
[5] = test system: Escherichia coli; test: Antibacterial activity against Escherichia coli ATCC 8739 after 24 hrs by broth microdilution method; conditions: ATCC 8739, 24 h
[6] = test system: Pseudomonas aeruginosa; test: Antibacterial activity against Pseudomonas aeruginosa ATCC 25668 after 24 hrs by broth microdilution method; conditions: ATCC 25668, 24 h
[7] = test system: Staphylococcus aureus; test: Antibacterial activity against Staphylococcus aureus ATCC 9144 after 24 hrs by broth microdilution method; conditions: ATCC 9144, 24 h
[8] = test system: Bacillus cereus; test: Antibacterial activity against Bacillus cereus ATCC 11778 after 24 hrs by broth microdilution method; conditions: ATCC 11778, 24 h
[9] = test system: Aspergillus terreus; test: Antifungal activity against Aspergillus terreus at 10 ug/ml after 7 days by poisoned food technique relative to control
Summary of the method: (§2)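 Poisoned food technique with soil-isolated fungi on PDA. Compound from a 1 mg/ml DMSO stock was added to molten agar at 40 ± 2 °C to give 10, 50, 100 or 200 µg/ml. A 6 mm mycelial disc from a 6-day culture was placed centrally, and plates were held at 28 ± 1 °C. Radial growth was measured after 7 days, and % inhibition was calculated against PDA/DMSO control, in triplicate.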

[10] = test system: Aspergillus terreus; test: Antifungal activity against Aspergillus terreus at 50 ug/ml after 7 days by poisoned food technique relative to control; summary of the method: as §2
[11] = test system: Aspergillus terreus; test: Antifungal activity against Aspergillus terreus at 100 ug/ml after 7 days by poisoned food technique relative to control; summary of the method: as §2
[12] = test system: Aspergillus terreus; test: Antifungal activity against Aspergillus terreus at 200 ug/ml after 7 days by poisoned food technique relative to control; summary of the method: as §2
[13] = test system: Alternaria alternata; test: Antifungal activity against Alternaria alternata at 10 ug/ml after 7 days by poisoned food technique relative to control; summary of the method: as §2
[14] = test system: Alternaria alternata; test: Antifungal activity against Alternaria alternata at 50 ug/ml after 7 days by poisoned food technique relative to control; summary of the method: as §2
[15] = test system: Alternaria alternata; test: Antifungal activity against Alternaria alternata at 100 ug/ml after 7 days by poisoned food technique relative to control; summary of the method: as §2
[16] = test system: Alternaria alternata; test: Antifungal activity against Alternaria alternata at 200 ug/ml after 7 days by poisoned food technique relative to control; summary of the method: as §2
[17] = test system: Fusarium oxysporum; test: Antifungal activity against Fusarium oxysporum at 10 ug/ml after 7 days by poisoned food technique relative to control; summary of the method: as §2
[18] = test system: Fusarium oxysporum; test: Antifungal activity against Fusarium oxysporum at 50 ug/ml after 7 days by poisoned food technique relative to control; summary of the method: as §2
[19] = test system: Fusarium oxysporum; test: Antifungal activity against Fusarium oxysporum at 100 ug/ml after 7 days by poisoned food technique relative to control; summary of the method: as §2
[20] = test system: Fusarium oxysporum; test: Antifungal activity against Fusarium oxysporum at 200 ug/ml after 7 days by poisoned food technique relative to control; summary of the method: as §2
[21] = test system: Helminthosporium; test: Antifungal activity against Helminthosporium sp. at 10 ug/ml after 7 days by poisoned food technique relative to control; summary of the method: as §2
[22] = test system: Helminthosporium; test: Antifungal activity against Helminthosporium sp. at 50 ug/ml after 7 days by poisoned food technique relative to control; summary of the method: as §2
[23] = test system: Helminthosporium; test: Antifungal activity against Helminthosporium sp. at 100 ug/ml after 7 days by poisoned food technique relative to control; summary of the method: as §2
[24] = test system: Helminthosporium; test: Antifungal activity against Helminthosporium sp. at 200 ug/ml after 7 days by poisoned food technique relative to control; summary of the method: as §2
[25] = test system: Helminthosporium; test: Antifungal activity against Helminthosporium sp. at 10 ug/ml after 7 days by poisoned food technique relative to 10 ug/ml mancozeb
[26] = test system: Alternaria alternata; test: Antifungal activity against Alternaria alternata at 10 ug/ml after 7 days by poisoned food technique relative to 10 ug/ml mancozeb
[27] = test system: Fusarium oxysporum; test: Antifungal activity against Fusarium oxysporum at 10 ug/ml after 7 days by poisoned food technique relative to 10 ug/ml mancozeb

MIC [5] [µg/mL] | MIC [6] [µg/mL] | MIC [7] [µg/mL] | MIC [8] [µg/mL] | Compound | zone of inhibition at 2000 µg/mL [1] [mm] | zone of inhibition at 2000 µg/mL [2] [mm] | zone of inhibition at 2000 µg/mL [3] [mm] | zone of inhibition at 2000 µg/mL [4] [mm] | Activity [9] [%] | Activity [10] [%] | Activity [11] [%] | Activity [12] [%] | Activity [13] [%] | Activity [14] [%] | Activity [15] [%] | Activity [16] [%] | Activity [17] [%] | Activity [18] [%] | Activity [19] [%] | Activity [20] [%] | other results
> 400 | > 400 | 400 (≈ 1660 µM) | > 400 | Cc1cc(C)n2nc(-n3nc(C)cc3C)cc2n1 | 7 | 7 | 7 | 7 | 9.87 | 33.7 | 68.5 | 73.2 | 47.5 | 69.5 | 71.6 | 73.1 | 56 | 67 | 67 | 71.9 | Activity [21]: 42.2%; Activity [22]: 66.6%; Activity [23]: 79.2%; Activity [24]: 79.2%; fold change (FC) [25]: 3.4; fold change (FC) [26]: 2.6; fold change (FC) [27]: 2
> 400 | > 400 | 400 (≈ 1360 µM) | 400 (≈ 1360 µM) | Cc1nn(-c2cc3nc(C)c4c(n3n2)CCC4)c2c1CCC2 | 7 | 7 | 7 | 7 |  |  |  |  |  |  |  |  |  |  |  |  | 
> 100 | > 100 | > 100 | > 100 | COc1ccc(-c2cc(C)nn2-c2cc3nc(C)cc(-c4ccc(OC)cc4)n3n2)cc1 | 8 | 8 | 8 | 8 | 2.5 | 6.25 | 7.5 | 11.3 | 0 | 0 | 11.1 | 11.1 | 6.55 | 3.27 | 26.2 | 20 | Activity [21]: 0%; Activity [22]: 0%; Activity [23]: 27.7%; Activity [24]: 62.2%
200 (≈ 530 µM) | 200 (≈ 530 µM) | 200 (≈ 530 µM) | > 200 | Cc1cc(-c2cccs2)n2nc(-n3nc(C)cc3-c3cccs3)cc2n1 | 8 | 8 | 8 | 8 |  |  |  |  |  |  |  |  |  |  |  |  | 
> 100 | > 100 | > 100 | > 100 | Cc1cc(-c2ccc(Br)cc2)n2nc(-n3nc(C)cc3-c3ccc(Br)cc3)cc2n1 | 8 | 8 | 8 | 8 |  |  |  |  |  |  |  |  |  |  |  |  | 
